# Screening data from PubChem BioAssay.
# TbMetRS inhib = T. brucei MetRS inhibitors, primary screen, biochemical, luminescence | methionyl-tRNA synthetase (Trypanosoma brucei brucei) | purified T. brucei MetRS, ATP depletion, Kinase-Glo luminescence | inhibition, % at 11.9 µM | 0.4% of 360,000 active;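 active = inhibition above a per-plate cutoff of the control wells' mean inhibition plus 3 SD, cut at about 5.5% in these data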;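 note: 0% = DMSO wells median and 100% = median of wells with control inhibitor compound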
#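 System: purified T. brucei MetRS enzyme / Detection: Kinase-Glo luciferase luminescence reporting remaining unconsumed ATP / Medium: HEPES buffer with MgCl2, KCl, DTT, spermine, BSA, pyrophosphatase / Replication: singlicate, one well per compound / Evaluation: percent inhibition relative to median high and low control wells / Schedule: 2 h aminoacylation at 25 °C after 15 min preincubation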
# HCV core dimer = inhibitors of HCV core protein dimerization, primary screen, biochemical, TR-FRET, high-throughput; TR-FRET GST/Flag-core106 dimerization, 1536-well; inhibition, % at 5 µM; 0.33% of 300,000 active;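 active = inhibition above the mean of all tested compounds plus 3 SD, set per screening campaign, cut at about 45% in these data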
#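 Material: Tagged HCV core106 pair (GST and Flag) | Amount: GST-core106 13.5 nM, Flag-core106 17 nM | Medium: KF-containing HEPES buffer, pH 7.45, DTT, CHAPS, BSA | Reagent: Eu donor and XL665 acceptor anti-tag antibodies | Schedule: 4 h at 22.5 °C | Technique: Time-resolved FRET, ex 340 nm, em 617 and 671 nm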
# Pemphigus Ab inh = inhibitors of pemphigus antibody binding to DSG3, primary screen, biochemical, bead-based, flow cytometry, scFv-GFP; Desmoglein-3 (Homo sapiens), P32926; binding (percent of control), % at 10 µM; DSG3-coupled beads, scFv-anti-DSG3-GFP binding; hits give low values; 0.48% of 310,000 active; AID 588358, 2011;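 active = binding more than 3 SD below its plate's average and above zero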;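 note: hits lower antibody fragment binding to DSG3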
# Target sequence (P32926 whole entry, looked up, the tested form may be a part): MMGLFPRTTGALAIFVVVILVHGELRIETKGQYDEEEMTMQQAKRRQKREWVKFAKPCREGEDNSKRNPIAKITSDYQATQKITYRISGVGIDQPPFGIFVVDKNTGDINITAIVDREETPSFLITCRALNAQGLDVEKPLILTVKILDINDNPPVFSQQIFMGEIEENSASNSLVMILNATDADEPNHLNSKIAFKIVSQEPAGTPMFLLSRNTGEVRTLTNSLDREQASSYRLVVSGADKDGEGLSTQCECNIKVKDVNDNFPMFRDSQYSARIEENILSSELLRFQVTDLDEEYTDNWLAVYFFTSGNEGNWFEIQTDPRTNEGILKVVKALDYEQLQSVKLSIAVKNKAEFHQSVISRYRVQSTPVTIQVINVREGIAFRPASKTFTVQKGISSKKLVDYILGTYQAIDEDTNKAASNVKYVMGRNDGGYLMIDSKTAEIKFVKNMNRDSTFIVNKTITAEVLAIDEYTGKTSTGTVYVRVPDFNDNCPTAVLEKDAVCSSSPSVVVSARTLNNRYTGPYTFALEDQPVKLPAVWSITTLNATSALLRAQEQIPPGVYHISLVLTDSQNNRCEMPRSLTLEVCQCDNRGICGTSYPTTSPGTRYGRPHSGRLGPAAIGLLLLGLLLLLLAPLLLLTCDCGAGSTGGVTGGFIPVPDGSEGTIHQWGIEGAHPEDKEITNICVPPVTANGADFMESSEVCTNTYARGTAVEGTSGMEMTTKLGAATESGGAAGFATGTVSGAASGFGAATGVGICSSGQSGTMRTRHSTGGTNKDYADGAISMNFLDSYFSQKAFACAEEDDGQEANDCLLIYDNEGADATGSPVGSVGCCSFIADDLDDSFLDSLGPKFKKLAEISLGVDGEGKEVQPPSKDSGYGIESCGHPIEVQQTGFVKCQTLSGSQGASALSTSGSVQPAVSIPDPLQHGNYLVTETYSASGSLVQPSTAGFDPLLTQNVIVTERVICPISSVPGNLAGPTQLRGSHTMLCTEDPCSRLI
# Rce1 inh = yeast Rce1p protease inhibitors, primary screen, biochemical, fluorescence, cell-free homogeneous | 0.27% of 290,000 active | yeast membranes, quenched prenylated peptide cleavage fluorescence | calls only | AID 2563, 2010;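 active = fall in fluorescence gain of 50% or more versus controls, with final raw signal at or below 3038400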;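 note: plate controls were neutral control wells for no effect and wells lacking membranes for full effect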
# NadD inh = inhibitors of S. aureus NadD, primary screen, biochemical, colorimetric, uHTS; purified NadD enzyme, colorimetric absorbance read-out; 0.78% of 360,000 active; AID 602399, 2012; inhibition, % at 20 µM; in the data active = inhibition above about 26%
# NadD inh conf = inhibitors of S. aureus NadD, confirmation, biochemical, colorimetric, single concentration | purified S. aureus NadD, colorimetric enzyme assay | AID 624309, 2012 | inhibition, % at 20 µM | 13% of 2,000 active | shares compounds with NadD inh; in the data active = inhibition mostly above about 42%, no sharp cut-off; inactive = mostly below about 42%
# An asterisk follows results filed as active; i = inactive; ? = inconclusive; / = not tested or not shown. The list is not random: actives were taken first. Their share in the collection is about 1.9%.
SMILES,TbMetRS inhib,HCV core dimer,Pemphigus Ab inh,Rce1 inh,NadD inh,NadD inh conf
Oc1ccc(C[C@H]2CNC(=S)N2CC2CCCN2C[C@H](Cc2ccccc2)N2C[C@H](Cc3ccc(O)cc3)N(CCc3ccccc3)C2=S)cc1 (some centres not stated),0.1,/,100.6,/,53.3*,58.2*
Cc1nc2nc(SCC(=O)C(C)(C)C)[nH]c2cc1Br,-0.5,-1.1,?,i,-0.3,/
CCN(CC)C(=O)c1sc2nc(-c3cccs3)cc(-c3cccs3)c2c1N,-0.5,11.3,95.8,i,73.3*,7.6
Cc1ccc(C(=O)Nn2c(N)c(S(=O)(=O)c3ccc(C)cc3)c3nc4ccccc4nc32)cc1,-0.7,4.3,94.5,i,30.4*,31.8
Cc1oc(=O)c(NC(=O)c2ccccc2)cc1C(=O)c1ccccc1,-0.3,-1.1,/,i,2.7,/
COc1ccc(CC(NC(C)=O)C(=O)NC2CCN(S(=O)(=O)c3ccc(NC(C)=O)cc3)CC2)c(OC)c1 (configuration not stated),-0.2,-1.7,103.3,i,-3.6,/
COc1ccc(S(=O)(=O)N2CCn3c2nc2ccccc23)cc1,1.3,-3.3,99.1,i,2.1,/
CCCCn1c(/C=N/Nc2nc3ccccc3[nH]2)nc2ccccc21,-0.3,4.3,/,i,16.1,/
O=C(Nc1ccc(F)cc1)c1nc2c(nnn2Cc2cccc3ccccc23)c(=O)[nH]1,-1.1,18.1,87.8,i,32.9*,19.5
O=[N+]([O-])c1cccc(-c2cc(-c3cc(Br)ccc3O)[nH]n2)c1,0.0,-0.9,92.8,i,37.7*,4.4
CCOC(=O)C1=CN2CCC[C@H]2CC1=O,-0.1,/,94.4,/,0.7,/
CC1(C)Cc2c(sc3ncn4nc(CCC(=O)O)c(=O)nc4c23)CO1,-0.5,0.0,92.5,i,-0.6,/
Cc1ccccc1NS(=O)(=O)c1cccc(C(=O)Nc2cccc(C(=O)O)c2)c1,0.2,10.5,98.0,i,-4.0,/
Cc1cc(-c2csc(N)n2)c(C)n1Cc1ccco1,-1.2,2.4,71.5*,i,30.6*,2.1
O=C(NCc1ccccc1)c1cccc2c1C(=O)c1ccc(/C=C/c3ccccc3)cc1S2(=O)=O,-0.7,/,93.1,/,33.7*,-5.7
CS(=O)(=O)n1nc(-c2ccc(Cl)cc2)nc1N,0.1,-3.0,100.7,i,-5.0,/
Cc1cccn2c(=O)nc(SCC(=O)N3N=C(c4cccs4)CC3c3ccc(F)cc3)nc12 (configuration not stated),-0.4,/,91.2,i,23.2,/
Clc1cccc(-c2cccc3nccn23)c1Cl,-0.3,/,/,/,3.5,/
N#CC1=C2SCN(c3ccccc3)CN2C(=O)CC1c1cccs1 (configuration not stated),-0.5,34.9,/,i,44.0*,16.3
Cc1nn(CC(=O)Nc2ccc3c(c2)nc2n3CCN(C3CCCCC3)C2)c(=O)c2ccccc12,-0.1,17.5,/,i,31.7*,13.1
Cc1ccc(/C=C2\SC(=S)N(C3CCS(=O)(=O)C3)C2=O)o1 (configuration not stated),-0.6,-6.2,85.4,i,10.1,/
CC(=O)N1CCN(c2ccc(Oc3ccc([N+](=O)[O-])c(C(F)(F)F)c3)cc2)CC1,1.0,-1.8,112.1,i,-6.3,/
C=C1CN(Cc2ccccc2)S(=O)(=O)c2ccccc21,0.2,23.6,102.0,i,42.3*,32.1
CC(=O)CC1c2cc(F)ccc2C=C(c2ccsc2)N1c1ccc(C#Cc2cncn2C)cc1 (configuration not stated),-1.2,/,/,/,41.6*,37.7
O=c1c2ccccc2nc(/C=C/c2c[nH]c3ccccc23)n1-c1ccc([N+](=O)[O-])cc1,0.0,19.8,97.1,i,40.5*,-0.6
SMILES,TbMetRS inhib,HCV core dimer,Pemphigus Ab inh,Rce1 inh,NadD inh,NadD inh conf
COCCn1c(=O)[nH]c2cc(C(=O)N3CCN(c4cc(C)ccc4C)CC3)ccc2c1=O,0.9,17.8,93.7,/,-11.2,/
C=CCn1c(=NC(=O)c2cc(-c3cccs3)nc3ccccc23)sc2cc(S(N)(=O)=O)ccc21,-0.4,6.3,91.3,i,50.8*,59.1*
COc1ccc(C2=C(C=Nc3c(C)n(C)n(-c4ccccc4)c3=O)C(c3ccccc3C)c3ccccc3O2)cc1OC (configuration not stated),-0.5,27.2,96.7,i,34.4*,11.5
Nc1ccc2c(c1)C/C(=C/c1ccco1)C2=O,-0.2,93.7*,120.3,i,30.7*,7.6
COc1ccc(NC(=O)c2ccc(N3C(=O)C4CC=C(Cl)CC4C3=O)cc2)cc1 (configuration not stated),-1.8,44.0,115.6,i,-1.9,/
Cc1ccc(Cn2c(C3CCCN3c3nc(-c4cc(Cl)c(N)c(Cl)c4)cs3)nc3cc(Cl)c(Cl)cc32)cc1 (configuration not stated),-0.3,9.7,90.5,i,51.3*,43.3*
COc1ccc(Nc2nc(=O)c3cc([N+](=O)[O-])ccc3s2)cc1,-0.3,/,84.0,i,10.6,/
N#CC1=C2N=C(N)c3c(sc4c3CCCCC4)N2C2=C(C(=O)CCC2)C1c1ccccc1 (configuration not stated),-0.1,34.5,/,i,24.7,/
Cc1cc(Cl)ccc1OCC(=O)Nn1c(C)ccc1C,-0.4,16.8,/,i,40.5*,3.5
Clc1ccc(Cn2c(/C=C/c3ccco3)nc3ccccc32)cc1,-0.3,58.2*,/,i,34.1*,42.7
O=C(Cn1cnc([N+](=O)[O-])c1)Nc1cc(Oc2ccc(Cl)cc2Cl)cc([N+](=O)[O-])c1,78.4*,8.3,106.3,i,31.8*,18.8
Cn1c(N2CCOCC2)c(/C=N/O)c2ccccc21,-0.4,-14.7,81.9,i,-1.2,/
Cc1cccc(N=C2NN=C(c3ccc4c(c3)OCCO4)CS2)c1,-0.2,2.4,96.6,i,15.6,/
